MrgX1 allo act = positive allosteric modulators of MrgX1, primary screen, HEK293 cells, Fluo-4 calcium flux; B-score at 10 µM; AID 588675, 2011; actives 0.63% (n = 310,000); Mas-related G-protein coupled receptor member X1 (Homo sapiens), Q96LB2; FDSS; stronger effect = higher value;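 active = plate-corrected calcium response at least 3 library SD above typical, normal starting fluorescence, not activating the receptor alone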;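 also: compound read alongside a low EC10 to EC30 dose of BAM8-22 agonist; peak minus trough fluorescence over baseline measured at the second addition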
MrgX1 agonist = agonists of human MrgX1 receptor, primary screen, HEK293 cells, Fluo-4 calcium flux; Fluo-4 calcium fluorescence, agonist mode; stronger effect = higher value; AID 588627, 2011; B-score at 10 µM; actives 0.44% (n = 310,000);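 active = calcium response B-score plate-corrected fluorescence ratio at least 3 library SD, with starting fluorescence B-score inside 5 SD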
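System – MrgX1-expressing HEK293 cells · Incubation – cells plated overnight, dye loaded 0.5 h 37 °C, 0.5 h room temperature · Technique – kinetic Fluo-4 NW fluorescence of intracellular calcium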
RGS4 pot = RGS4 potentiators or activators, primary screen, cell-based, HEK293 M3R inducible RGS4, calcium flux | carbachol calcium flux Fluo4; stronger effect = lower value | B-score at 10 µM | actives 0.92% (n = 310,000);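 active = B-score of the integrated calcium signal more than 4 SD below the library mean, with starting fluorescence not abnormally high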;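 also: negative B-score means reduced calcium response which marks RGS4 activation or potentiation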
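Reagent: ECmax carbachol challenge; Test system: M3R-expressing HEK293 line, RGS4 induced by doxycycline; Schedule: overnight RGS4 induction, 30 min dye load 37 °C, 20 min compound RT; Detection: calcium dye Fluo4 fluorescence; Read-out: Agonist-evoked peak-minus-minimum fluorescence over baseline, integrated ratio, B score.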
KCC2 mod = KCC2 cotransporter modulators, thallium flux, primary screen, cell-based, HEK293 KCC2, FluoZin-2 fluorescence, MLSMR; KCC2 cells, thallium flux FluoZin-2 fluorescence; B-score of Tl+ flux slope (higher = more flux/activation; lower = inhibition) at 10 µM; actives 2.2% (n = 190,000); AID 1456, 2008;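 active = thallium flux slope and its plate-corrected score both differing from the plate sample mean at a set confidence after two filtering rounds, in either direction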;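 also: slope of fluorescence scaled to starting intensity during 10 to 20 s after thallium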
Target sequence (Q9H2X9 whole entry, looked up): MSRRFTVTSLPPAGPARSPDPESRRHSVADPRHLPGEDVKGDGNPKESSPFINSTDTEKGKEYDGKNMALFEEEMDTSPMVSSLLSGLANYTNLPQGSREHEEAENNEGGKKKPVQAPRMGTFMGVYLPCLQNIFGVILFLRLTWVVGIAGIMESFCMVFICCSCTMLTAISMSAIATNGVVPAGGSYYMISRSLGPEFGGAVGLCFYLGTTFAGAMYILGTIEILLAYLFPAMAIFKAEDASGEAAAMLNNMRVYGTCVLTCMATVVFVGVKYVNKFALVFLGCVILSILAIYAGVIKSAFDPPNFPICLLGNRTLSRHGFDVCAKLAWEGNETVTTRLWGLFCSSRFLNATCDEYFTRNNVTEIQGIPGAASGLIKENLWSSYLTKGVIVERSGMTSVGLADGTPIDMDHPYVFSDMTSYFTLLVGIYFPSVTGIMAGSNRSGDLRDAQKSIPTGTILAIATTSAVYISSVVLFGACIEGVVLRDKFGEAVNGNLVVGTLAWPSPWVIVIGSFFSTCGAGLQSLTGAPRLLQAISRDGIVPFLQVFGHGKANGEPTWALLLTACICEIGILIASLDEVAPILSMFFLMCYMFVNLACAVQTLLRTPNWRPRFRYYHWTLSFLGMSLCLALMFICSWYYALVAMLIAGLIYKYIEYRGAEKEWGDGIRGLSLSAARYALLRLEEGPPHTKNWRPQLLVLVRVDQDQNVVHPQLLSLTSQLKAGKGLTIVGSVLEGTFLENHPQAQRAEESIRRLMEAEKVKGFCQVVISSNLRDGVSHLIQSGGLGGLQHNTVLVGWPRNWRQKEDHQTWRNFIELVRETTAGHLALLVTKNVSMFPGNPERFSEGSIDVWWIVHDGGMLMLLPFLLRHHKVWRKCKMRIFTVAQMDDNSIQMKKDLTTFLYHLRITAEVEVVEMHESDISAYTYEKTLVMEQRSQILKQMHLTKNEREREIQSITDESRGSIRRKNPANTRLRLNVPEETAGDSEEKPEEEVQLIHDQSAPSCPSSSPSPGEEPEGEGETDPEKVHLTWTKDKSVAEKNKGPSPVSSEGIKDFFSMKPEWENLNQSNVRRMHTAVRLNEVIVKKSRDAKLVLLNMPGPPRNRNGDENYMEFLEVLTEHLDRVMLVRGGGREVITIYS
MrgX1 antagonist = antagonists of human MrgX1 receptor, primary screen, HEK293 cells, Fluo-4 calcium flux. BAM8-22 antagonism; stronger effect = lower value. B-score at 10 µM. actives 1.3% (n = 310,000). AID 588676, 2011;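 active = calcium-response B-score plate-corrected more than 3 library SD below zero, starting fluorescence within 5 deviations, no agonist response on first addition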;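 also: peak minus trough fluorescence over baseline after final BAM8-22 challenge near maximal dose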
RGS4 block = RGS4 inhibitors, primary screen, cell-based, HEK293 M3R inducible RGS4, calcium flux. B-score at 10 µM. Regulator of G-protein signaling 4 (Homo sapiens), P49798. Fluo-4 calcium flux; stronger effect = higher value; triggered by carbachol at its EC20. actives 0.45% (n = 310,000);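 active = B-score, a plate-corrected calcium signal, over three deviations above library mean, with baseline fluorescence within five deviations of library mean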;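 also: RGS4 expression induced by doxycycline in cells with stable M3 receptor; B-score is computed from the integrated fluorescence ratio over baseline after carbachol; higher B-score means a larger calcium signal and so more RGS4 inhibition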
Starred values were filed as active, the others as inactive; i = inactive; . = not tested or not shown. Compounds with a hit are over-represented: about 4.7% of the library has one in this group of screens.

SMILES	MrgX1 allo act	MrgX1 agonist	RGS4 pot	KCC2 mod	MrgX1 antagonist	RGS4 block
O=C(N/N=C1\CCc2ccccc21)c1ccccc1O	i	i	i	0.84	i	i
O=C(Nc1ccc(Cl)cc1)Nc1nnc(-c2ccncc2)s1	i	i	i	0.7	i	i
O=C(NC(=S)Nc1nc2c(ccc3ccccc32)s1)c1cccs1	i	i	i	17*	i	i
S=C(NCc1ccco1)Nc1ccc(Cl)cc1Cl	i	i	i	1.4	i	i
O=C(N/N=C/c1ccccc1C(=O)O)c1cccc(S(=O)(=O)Nc2cc(Cl)ccc2Cl)c1	i	i	i	1.4	i	i
Cc1ccc(-c2nc(=S)c3c(n2Cc2ccco2)CCCC3)cc1	.	.	.	25*	.	.
CC(C)c1ccc(C2/C(=C(/O)c3ccc(F)cc3)C(=O)C(=O)N2CCCN2CCOCC2)cc1 (centres undefined)	i	i	i	.	i	i
Cc1ccccc1-c1oc(C)c(C)[n+]1[O-]	7.8*	i	i	0.014	i	i
COc1ccc(NC(=O)C(C)Sc2nnc3c4c(nc(-c5ccc(OC)cc5)n23)CC(C)(C)OC4)cc1 (centres undefined)	i	i	i	-0.51	i	i
Cc1ccc(/C=N/n2c(COc3ccccc3)n[nH]c2=S)s1	i	i	i	16*	i	i
Cc1cccc(C2Nc3ccccc3C(=O)N2CCc2ccccc2)n1 (centres undefined)	i	i	i	.	i	i
COc1ccc(CNC(=O)C(C#N)c2nc3ccccc3nc2N2CCN(C)CC2)cc1 (centres undefined)	i	i	i	.	i	i
Cc1onc(-c2c(F)cccc2Cl)c1C(=O)NCc1ccc2c(c1)OCO2	i	i	-7.4*	.	i	i
N#Cc1nc(-c2cccs2)oc1NCc1ccccc1	i	i	i	-1.6	i	i
COCCn1c(Cc2ccccc2)nnc1SCC(=O)N1CCCCC1C (centres undefined)	i	i	i	-0.73	-8.2*	i
CC(Oc1ccc(Cl)cc1Cl)c1nc(-c2ccc(NC(=O)c3ccncc3)cc2)no1 (centres undefined)	i	i	i	1.1	-5.2*	i
O=C(NNC(=O)c1cc(-c2ccccc2)n(-c2ccccc2)n1)c1cccc([N+](=O)[O-])c1	i	i	i	15*	i	i
CC1=CC(=O)c2c(O)ccc(O)c2C1=O	i	i	.	-5.1*	i	.
CC1CC(CC(C)C(=O)Nc2nncs2)C(=O)O1 (centres undefined)	i	i	i	.	i	i
O=C(COc1ccc(Cl)cc1Cl)N1CCN(c2ccccn2)CC1	i	i	i	-1.1	i	i
CCOC(=O)c1ccc(N(C(=O)c2ccco2)C(C(=O)NC2CCCC2)c2ccncc2)cc1 (centres undefined)	i	i	i	.	i	i
CNC(=S)NNC(=O)Cc1ccc(OC)cc1	i	i	i	-0.97	i	i
CCc1ccc(NC(=O)C(=O)NNC(=O)COc2cccc(OC)c2)cc1	i	i	i	18*	i	i
O=C(/C=C/c1cccc(Br)c1)NCC1CCCCC1	i	i	i	-0.42	-7*	i
CCOC(=O)NC1=NCC(C)S1 (centres undefined)	i	i	i	-0.033	i	i
SMILES	MrgX1 allo act	MrgX1 agonist	RGS4 pot	KCC2 mod	MrgX1 antagonist	RGS4 block
CCCn1c(N2CCN(Cc3ccc(Cl)cc3)CC2)nc2ccccc21	i	30*	i	-2.3	i	i
CC(C)=CCC12Oc3cc(O)ccc3C1(O)Oc1cc3c(c(O)c1C2=O)C=CC(C)(C)O3 (centres undefined)	i	i	-7.3*	.	i	i
COc1ccc(-c2cc(C(=O)Nc3ccccc3O)c3ccccc3n2)cc1OC	i	i	-7.3*	0.74	i	i
NC(=Nc1ccccc1)Nc1ccccc1	i	84*	-8.5*	.	i	i
O=C(NN=C1CCCC1)c1ccc(O)cc1	i	i	i	.	i	i
COc1ccc(-n2ccc(=O)c(C(=O)O)n2)c(OC)c1	i	i	i	.	i	i
COc1ccc(-c2nnc(SCc3cc(C)cc(C)c3)o2)cc1	i	i	-7.2*	-0.84	i	i
CC1CCCCN1CC(=O)Nc1ccc(N2CCCCCC2)cc1 (centres undefined)	i	i	i	-0.4	i	i
CCOc1cc(N2CCOCC2)c(OCC)cc1NC(=O)CC12CC3CC(CC(C3)C1)C2	i	i	i	-0.43	i	i
C#CCNC(=O)C1=C[C@@H](c2ccc(C#C)cc2)[C@H](CCCO)[C@@H](OCC)O1	i	i	i	-2.3	-8.4*	i
Cc1ccnc(NC(=O)c2ccc(S(=O)(=O)N3CCCC3)cc2)c1	i	i	i	.	i	i
COc1cc(/C=C2\SC(=S)N(NC(=O)c3ccccc3O)C2=O)ccc1O	i	40*	i	.	i	i
Oc1ccccc1-c1nc(NCCN2CCOCC2)c2ccccc2n1	i	i	i	.	i	i
O=c1oc2ccc3ccccc3c2c2c1SC(C(F)(F)F)C2 (centres undefined)	i	i	i	-0.55	i	i
CC(=O)c1c(N2CCCC2)[nH]c(-c2ccccc2)nc1=S	i	i	i	33*	i	i
O=C(CN1C(=O)NC2(CCOc3ccccc32)C1=O)c1ccc(F)cc1 (centres undefined)	i	i	i	.	i	i
O=C(NCCc1ccccn1)c1nc(Cn2cc(Br)cn2)no1	i	i	i	.	i	i
COC(=O)c1cn(C(=O)OC)c2ccccc12	i	i	i	.	i	i
O=C(Cc1cccs1)NNC(=S)NCc1ccco1	i	i	-8.2*	.	i	i
